Measurements: article PMC9053626 (RSC Advances, 2020)

What was measured:
[1] = release medium vs anhydrous ethanol; cited from earlier work
4T1 cells = assay: MTT cytotoxicity assay; format: cell-based, murine; details: Mus musculus
Outline: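 4T1 cells grown in 1640 medium with 5% FBS and 1% penicillin/streptomycin at 37 °C, 5% CO2. Seeded at 2000 cells/well for 24 h, then exposed to a range of test concentrations for 48 h or 72 h. Washed twice with cold PBS, given fresh medium plus MTT for 4 h, formazan dissolved in DMSO, A570 read. Inhibition rate calculated relative to untreated control absorbance.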

[2] = test system: 4T1 cell tumor-bearing xenograft model; assay: In vivo antitumor study and histological evaluation; set-up: species or system female BABL/c mice
Outline: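 Orthotopic 4T1 model: 0.1 mL of 4T1 cells (1 × 107 mL−1) injected into the fourth pair of breast pads. At 50–100 mm3 tumours, mice randomised into three groups (n = 6). Killed day 14; heart, liver, lung, spleen, kidney and tumour fixed in 10% formaldehyde for H&E.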

Compound: C[C@H]1[C@@H](O)O[C@@H]2O[C@@]3(C)CC[C@H]4[C@H](C)CC[C@@H]1[C@@]24OO3 [DHA-Sol, Dihydroartemisinin]
- stability of DHA in the release medium [1]: degraded quickly in the release medium
- IC50 (4T1 cells; 4T1, 48 h): 2310 ± 100 nM
- IC50 (4T1 cells; 4T1, 72 h): 620 ± 20 nM
- tumor volume ([2]; after 14 days, i.v. 0.07 mmol DHA kg^−1 on days 1, 3, 5, 7, 9, saline group 3309.68 ± 441.61): 867.27 ± 117.43 mm^3
- body weight change versus saline group ([2]; end of the experiment, p > 0.1): a significant change in the body weight of rats was not observed
- survival of mice during the experiment ([2]; n = 6 per group, 0.07 mmol DHA kg^−1 i.v. five times): two mice treated with the DHA-Sol group died during the experiment
